Laboratory results: ChEMBL document CHEMBL1208778, “Synthesis and anti-cancer activity of chalcone linked imidazolones” (2010)
The source made the active and inactive calls. The calls are words filed in the database; no cut-off is given here.

How the values were obtained:
Assay type in all cases: functional
[1] = Growth inhibition of human RPMI8266 cells
Summary of the method: (§1)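 Five-dose testing was run within the NCI (Bethesda) in vitro Anticancer Screen Program on a panel of 53 human tumour cell lines from nine cancer types. Growth inhibition is reported as GI50.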

[2] = system: K562; assay: Growth inhibition of human K562 cells; summary of the method: as §1
[3] = system: A549; assay: Growth inhibition of human A549 cells; summary of the method: as §1
[4] = system: EKVX; assay: Growth inhibition of human EKVX cells; summary of the method: as §1
[5] = system: HOP-62; assay: Growth inhibition of human HOP62 cells; summary of the method: as §1
[6] = system: NCI-H226; assay: Growth inhibition of human NCI-H226 cells; summary of the method: as §1
[7] = system: NCI-H23; assay: Growth inhibition of human NCI-H23 cells; summary of the method: as §1
[8] = system: NCI-H322M; assay: Growth inhibition of human NCI-H322M cells; summary of the method: as §1
[9] = system: NCI-H460; assay: Growth inhibition of human NCI-H460 cells; summary of the method: as §1
[10] = system: NCI-H522; assay: Growth inhibition of human NCI-H522 cells; summary of the method: as §1
[11] = system: COLO 205; assay: Growth inhibition of human COLO205 cells; summary of the method: as §1
[12] = system: HCC 2998; assay: Growth inhibition of human HCC2998 cells; summary of the method: as §1
[13] = system: HCT-116; assay: Growth inhibition of human HCT116 cells; summary of the method: as §1
[14] = system: HCT-15; assay: Growth inhibition of human HCT15 cells; summary of the method: as §1
[15] = system: HT-29; assay: Growth inhibition of human HT-29 cells; summary of the method: as §1
[16] = system: KM12; assay: Growth inhibition of human KM12 cells; summary of the method: as §1
[17] = system: SW-620; assay: Growth inhibition of human SW620 cells
Summary of the method: (§2)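 Compounds that passed a preliminary screen were tested at five doses in the NCI (Bethesda) in vitro Anticancer Screen Program against a 53-line human tumour panel spanning leukemia, lung, colon, CNS, melanoma, ovarian, renal, prostate and breast. Growth inhibition is reported as GI50.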

[18] = system: SF-268; assay: Growth inhibition of human SF268 cells; summary of the method: as §1
[19] = system: SF-295; assay: Growth inhibition of human SF295 cells; summary of the method: as §1
[20] = system: SF-539; assay: Growth inhibition of human SF539 cells; summary of the method: as §1
[21] = system: SNB-19; assay: Growth inhibition of human SNB19 cells; summary of the method: as §2
[22] = system: SNB-75; assay: Growth inhibition of human SNB75 cells; summary of the method: as §2
[23] = system: U-251; assay: Growth inhibition of human U251 cells; summary of the method: as §2
[24] = system: A498; assay: Growth inhibition of human A498 cells; summary of the method: as §1
[25] = system: 786-0; assay: Growth inhibition of human 786-0 cells; summary of the method: as §1
[26] = system: ACHN; assay: Growth inhibition of human ACHN cells; summary of the method: as §1
[27] = system: CAKI-1; assay: Growth inhibition of human Caki1 cells; summary of the method: as §1
[28] = system: RXF 393; assay: Growth inhibition of human RXF393 cells; summary of the method: as §1
[29] = system: SN12C; assay: Growth inhibition of human SN12C cells; summary of the method: as §2
[30] = system: TK-10; assay: Growth inhibition of human TK10 cells; summary of the method: as §2
[31] = system: UO-31; assay: Growth inhibition of human UO31 cells; summary of the method: as §2
[32] = system: PC-3; assay: Growth inhibition of human PC3 cells; summary of the method: as §1
[33] = system: OVCAR-3; assay: Growth inhibition of human OVCAR-3 cells; summary of the method: as §1
[34] = system: OVCAR-4; assay: Growth inhibition of human OVCAR4 cells; summary of the method: as §1
[35] = system: OVCAR-5; assay: Growth inhibition of human OVCAR5 cells; summary of the method: as §1
[36] = system: OVCAR-8; assay: Growth inhibition of human OVCAR8 cells; summary of the method: as §1
[37] = system: NCI/ADR-RES; assay: Growth inhibition of human NCI/ADR-RES cells; summary of the method: as §1
[38] = system: SK-OV-3; assay: Growth inhibition of human SKOV3 cells; summary of the method: as §2
[39] = system: MCF7; assay: Growth inhibition of human MCF7 cells; summary of the method: as §1
[40] = system: MDA-MB-231; assay: Growth inhibition of human MDA-MB-231 cells; summary of the method: as §1
[41] = system: Hs-578T; assay: Growth inhibition of human Hs 578T cells; summary of the method: as §1
[42] = system: BT-549; assay: Growth inhibition of human BT549 cells; summary of the method: as §1
[43] = system: T47D; assay: Growth inhibition of human T47D cells; summary of the method: as §2
[44] = system: LOX IMVI; assay: Growth inhibition of human LOXIMVI cells; summary of the method: as §1
[45] = system: Malme-3M; assay: Growth inhibition of human MALME-3M cells; summary of the method: as §1
[46] = system: M14; assay: Growth inhibition of human M14 cells; summary of the method: as §1
[47] = system: MDA-MB-435; assay: Growth inhibition of human MDA-MB-435 cells; summary of the method: as §1
[48] = system: SK-MEL-2; assay: Growth inhibition of human SK-MEL-2 cells; summary of the method: as §1
[49] = system: SK-MEL-28; assay: Growth inhibition of human SK-MEL-28 cells; summary of the method: as §1
[50] = system: SK-MEL-5; assay: Growth inhibition of human SK-MEL-5 cells; summary of the method: as §1
[51] = system: UACC-257; assay: Growth inhibition of human UACC257 cells; summary of the method: as §2
[52] = system: UACC-62; assay: Growth inhibition of human UACC62 cells; summary of the method: as §2
[53] = system: MCF7; assay: Cell cycle arrest in human MCF7 cells assessed as accumulation at G0 phase at 10 uM after 24 hrs by FACS analysis
Summary of the method: (§3)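 MCF-7 breast carcinoma cells were exposed to 10 µM test compound for 24 h, with DMSO as the vehicle control. Cell-cycle distribution was read by FACS as the percentage of cells in G0, G1, S and G2/M.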

[54] = system: MCF7; assay: Cell cycle arrest in human MCF7 cells assessed as accumulation at G1 phase at 10 uM after 24 hrs by FACS analysis; summary of the method: as §3
[55] = system: MCF7; assay: Cell cycle arrest in human MCF7 cells assessed as accumulation at S phase at 10 uM after 24 hrs by FACS analysis; summary of the method: as §3
[56] = system: MCF7; assay: Cell cycle arrest in human MCF7 cells assessed as accumulation at G2/M phase at 10 uM after 24 hrs by FACS analysis; summary of the method: as §3
[57] = system: MCF7; assay: Cell cycle arrest in human MCF7 cells assessed as accumulation at G0 phase at 30 uM after 24 hrs by FACS analysis
Summary of the method: (§4)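 MCF-7 cells were treated at 30 µM for 24 h alongside a DMSO control. Fractions in G0, G1, S and G2/M phases were measured by FACS, and values are means of three experiments.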

[58] = system: MCF7; assay: Cell cycle arrest in human MCF7 cells assessed as accumulation at G1 phase at 30 uM after 24 hrs by FACS analysis; summary of the method: as §4
[59] = system: MCF7; assay: Cell cycle arrest in human MCF7 cells assessed as accumulation at S phase at 30 uM after 24 hrs by FACS analysis; summary of the method: as §4
[60] = system: MCF7; assay: Cell cycle arrest in human MCF7 cells assessed as accumulation at G2/M phase at 30 uM after 24 hrs by FACS analysis; summary of the method: as §4

COc1cc(/C=C/C(=O)c2cccc(-n3cc(-c4cc(OC)c(OC)c(OC)c4)[nH]c3=O)c2)cc(OC)c1OC gave a GI50 [1] of 0.23 µM, a GI50 [2] of 0.59 µM and a GI50 [3] of 3.03 µM. For the same compound, the GI50 [4] was 9.47 µM, the GI50 [5] was 3.08 µM and the GI50 [6] was 14.4 µM. The GI50 [7] was 2 µM, the GI50 [8] was 3.61 µM and the GI50 [9] was 1.73 µM. For the same compound, the GI50 [10] was 1.05 µM, the GI50 [11] was 1.52 µM and the GI50 [12] was 1.92 µM. For the same compound, the GI50 [13] was 0.74 µM, the GI50 [14] was 1.89 µM and the GI50 [15] was 1.7 µM. For the same compound, the GI50 [16] was 1.12 µM, the GI50 [17] was 1.03 µM and the GI50 [18] was 2.2 µM. It also gave a GI50 [19] of 4.96 µM, a GI50 [20] of 3.12 µM and a GI50 [21] of 4.07 µM. The GI50 [22] was 5.13 µM, the GI50 [23] was 1.23 µM and the GI50 [24] was 20.3 µM. For the same compound, the GI50 [25] was 1.59 µM, the GI50 [26] was 1.74 µM and the GI50 [27] was 2.89 µM. It also gave a GI50 [28] of 1.62 µM, a GI50 [29] of 2.75 µM and a GI50 [30] of 3 µM. It also gave a GI50 [31] of 0.96 µM, a GI50 [32] of 2.63 µM and a GI50 [33] of 1.48 µM. The GI50 [34] was 3.77 µM, the GI50 [35] was 4.38 µM and the GI50 [36] was 2.32 µM. The GI50 [37] was 2.1 µM, the GI50 [38] was 5.12 µM and the GI50 [39] was 0.47 µM. For the same compound, the GI50 [40] was 4.19 µM, the GI50 [41] was “inactive” and the GI50 [42] was 1.52 µM. For the same compound, the GI50 [43] was 3.08 µM, the GI50 [44] was 1.23 µM and the GI50 [45] was 1.8 µM. The GI50 [46] was 2.12 µM, the GI50 [47] was 2.11 µM and the GI50 [48] was 3.02 µM. The GI50 [49] was 1.61 µM, the GI50 [50] was 2.76 µM and the GI50 [51] was 2.22 µM. The GI50 [52] was 1.87 µM, the Activity [53] was 3.63% and the Activity [54] was 47.6%. It also gave an Activity [55] of 25.65%, an Activity [56] of 23.12% and an Activity [57] of 39.7%. For the same compound, the Activity [58] was 42.7%, the Activity [59] was 7.85% and the Activity [60] was 9.75%.
